Screens: PubChem, several laboratories
MrgX1 antag – human MrgX1 receptor antagonism, primary screen | Q96LB2 | MRGX1-HEK293 calcium flux, Fluo-4, BAM8-22 antagonism; hits give low values | B-score at 10 µM | 310,000 tested, 1.3% active | AID 588676;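 active means calcium-response B-score plate-corrected more than 3 library SD below zero, starting fluorescence within 5 deviations, no agonist response on first addition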;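 further: peak minus trough fluorescence over baseline after final BAM8-22 challenge near maximal dose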
Target sequence (Q96LB2 whole entry, looked up): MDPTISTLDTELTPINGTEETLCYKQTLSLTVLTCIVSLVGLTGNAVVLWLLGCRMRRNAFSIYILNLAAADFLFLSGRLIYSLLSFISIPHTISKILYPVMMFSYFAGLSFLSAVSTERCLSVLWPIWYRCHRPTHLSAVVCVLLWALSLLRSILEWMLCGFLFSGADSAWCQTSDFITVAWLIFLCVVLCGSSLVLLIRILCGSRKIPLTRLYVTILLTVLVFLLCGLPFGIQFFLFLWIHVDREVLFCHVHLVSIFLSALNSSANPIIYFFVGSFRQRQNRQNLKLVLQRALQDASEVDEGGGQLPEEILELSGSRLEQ
KCC2 mod – KCC2 (human) Cl- transport modulation; 190,000 tested, 2.2% active; AID 1456; Q9H2X9; B-score of Tl+ flux slope (higher = more flux/activation; lower = inhibition) at 10 µM; KCC2 cells, thallium flux FluoZin-2 fluorescence;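 active means thallium flux slope and its plate-corrected score both differing from the plate sample mean at a set confidence after two filtering rounds, in either direction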;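 further: slope of fluorescence scaled to starting intensity during 10 to 20 s after thallium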
RGS4 act – RGS4 potentiation or activation; B-score at 10 µM; 310,000 tested, 0.92% active; HEK293 M3R/inducible RGS4, carbachol calcium flux Fluo4; hits give low values; AID 463111;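 active means B-score of the integrated calcium signal more than 4 SD below the library mean, with starting fluorescence not abnormally high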;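 further: negative B-score means reduced calcium response which marks RGS4 activation or potentiation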
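System – HEK293 FlpIn-TREx cells, stable M3R, doxycycline-inducible RGS4 · Reagent – ECmax carbachol challenge · Times – compound preincubation 20 min at room temperature before agonist · Technique – Fluo4 fluorescence kinetic imaging of calcium · Measure – B score of integrated Fluo4 ratio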
RGS4 inh – inhibitors of human RGS4 | 310,000 tested, 0.45% active | HEK293 M3R/RGS4 inducible, Fluo-4 calcium flux; hits give high values; triggered by carbachol at its EC20 | B-score at 10 µM | P49798;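 active means B-score, a plate-corrected calcium signal, over three deviations above library mean, with baseline fluorescence within five deviations of library mean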;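 further: RGS4 expression induced by doxycycline in cells with stable M3 receptor; B-score is computed from the integrated fluorescence ratio over baseline after carbachol; higher B-score means a larger calcium signal and so more RGS4 inhibition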
Target sequence (P49798 whole entry, looked up): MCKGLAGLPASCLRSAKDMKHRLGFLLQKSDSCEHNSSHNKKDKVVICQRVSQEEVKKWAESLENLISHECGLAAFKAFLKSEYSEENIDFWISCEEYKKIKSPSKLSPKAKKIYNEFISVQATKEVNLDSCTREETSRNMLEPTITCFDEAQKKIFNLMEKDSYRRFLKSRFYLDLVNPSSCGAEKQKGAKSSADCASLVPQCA
MrgX1 PAM – allosterically activates human MrgX1 receptor signaling; MrgX1-HEK293, Fluo-4 calcium flux, FDSS; hits give high values; B-score at 10 µM; 310,000 tested, 0.63% active; AID 588675;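 active means plate-corrected calcium response at least 3 library SD above typical, normal starting fluorescence, not activating the receptor alone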;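 further: compound read alongside a low EC10 to EC30 dose of BAM8-22 agonist; peak minus trough fluorescence over baseline measured at the second addition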
MrgX1 ag – agonists of human MrgX1 receptor; B-score at 10 µM; Q96LB2; 310,000 tested, 0.44% active; MrgX1-HEK293 cells, Fluo-4 calcium fluorescence, agonist mode; hits give high values;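 active means calcium response B-score plate-corrected fluorescence ratio at least 3 library SD, with starting fluorescence B-score inside 5 SD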
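System: HEK293 cells stably expressing human MrgX1 receptor; Dosing: test compound in the initial addition of three; Schedule: overnight plating, then 30 min 37 °C plus 30 min room-temperature dye loading; Detection: kinetic calcium dye fluorescence, Fluo-4 NW; Controls: per-plate positive and negative controls for Z′ factor.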
KCC2 sec1 – confirmation of human KCC2 transport modulators; shares compounds with KCC2 mod; HEK293-KCC2, thallium flux, FluoZin2 fluorescence; hits give high values; normalised thallium flux (F/F0 slope) at 10 µM; 3,700 tested, 15% active;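 active means thallium flux slope above the same plate's solvent-only control mean plus 3 SD; inconclusive means the two replicate wells disagree; inactive means no significant difference from solvent-only control wells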
KCC2 bumet counter – bumetanide-insensitive thallium flux in KCC2 cells with ouabain, counter-screen. AID 1714. 3,700 tested, 49% active. HEK293-KCC2 + bumetanide/ouabain, thallium flux FluoZin2; hits give high values. normalized thallium flux at 10 µM. shares compounds with KCC2 mod;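 active means thallium entry rate above the same plate's blocked-transporter control wells by more than 3 SD; inconclusive means the two repeat wells disagree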;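 further: raw slope of fluorescence over initial fluorescence between 10 and 20 s after thallium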
KCC2 sec2 – KCC2 (human) modulation, second secondary assay; shares compounds with KCC2 mod; HEK293-KCC2, thallium flux FluoZin2 fluorescence; actives lie on both sides; F/F0 rise rate, 10–20 s post-thallium; normalized thallium flux at 10 µM; 3,700 tested, 23% active; AID 1715;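 active means thallium flux slope more than 3 SD above or below the plate's solvent-only control mean, mostly below; inconclusive means the two repeat wells disagreed; inactive means no significant shift from solvent-only controls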;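 further: raw slope with 0.1% DMSO as baseline and bumetanide as block control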
HEK counter1 – acts in parental HEK cells, KCC2 counter-screen; thallium flux rate (normalised fluorescence) at 10 µM; HEK293 parental cells, thallium flux FluoZin2, ouabain; baseline-ratio fluorescence slope, 10–20 s after thallium; 3,700 tested, 46% active; shares compounds with KCC2 mod; AID 1716;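 active means thallium flux rate significantly above the same plate's solvent-only control wells, beyond their mean plus 3 SD; inconclusive means the two replicate wells gave conflicting results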
KCC2 ouabain – KCC2 (human) modulation, ouabain retest; raw Tl+ flux slope (below DMSO = inhibition, above = activation) at 10 µM; shares compounds with KCC2 mod; HEK293-KCC2, thallium flux FluoZin2 fluorescence; bidirectional: low = inhibitor, high = activator; 3,700 tested, 48% active;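 active means thallium flux slope beyond 3 SD from same-plate DMSO control mean in most replicates, usually higher, sometimes lower; inconclusive means repeat tests gave conflicting results; inactive means no significant difference from controls in most replicates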;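 further: slope of initial-normalized fluorescence between seconds 10 and 20 after thallium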
HEK counter2 – counter-screen for KCC2 modulators: effect in parental HEK293 cells; shares compounds with KCC2 mod; thallium flux FluoZin-2 fluorescence slope; thallium flux slope at 10 µM; 3,700 tested, 33% active;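 active means thallium flux slope above the same plate's solvent-control mean plus 3 SD in both duplicate wells; inconclusive means duplicate wells that disagreed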;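 further: run without ouabain in cells lacking the KCC2 cotransporter; slope of fluorescence scaled to its starting value between 10 and 20 s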
Active calls of the source: *; i = inactive; ? = inconclusive; / = no result given; ! = not confirmed by another sample. Sampled rows, rich in hits. Any-hit rate of the full collection: about 4.7%.

SMILES	MrgX1 antag	KCC2 mod	RGS4 act	RGS4 inh	MrgX1 PAM	MrgX1 ag	KCC2 sec1	KCC2 bumet counter	KCC2 sec2	HEK counter1	KCC2 ouabain	HEK counter2
CN(C)CCCNS(=O)(=O)c1ccc(NC2CCCCCC2)c([N+](=O)[O-])c1	i	/	i	i	i	i	/	/	/	/	/	/
CCCn1c2ccccc2c2cnn(CC(=O)NCCCN3CCN(c4ccccc4)CC3)c(=O)c21	i	/	i	i	i	i	/	/	/	/	/	/
COCCn1c(=NC(=O)CSC(C)=O)sc2cc(OC)ccc21	i	4.9e-05	i	i	i	i	/	/	/	/	/	/
O=C(CSc1nnc(-c2ccccc2)o1)N1CCc2ccccc2C1	i	-3.4*	i	i	i	i	0.0061	0.0038	0.025*	?	0.013*	0.0098
CN(C)c1ncc(S(=O)(=O)c2ccccc2)c(-c2ccc(Cl)cc2Cl)n1	i	-5.7*	i	i	i	i	0.0059	0.0042	0.027	0.007	0.018	0.0091
CCOC(=O)c1c(S(=O)(=O)N2CCC(C)CC2)c(C)n(C)c1C	i	/	i	i	i	i	/	/	/	/	/	/
N=C1S/C(=C\c2ccc(-c3cccc(Cl)c3)o2)C(=O)N1c1nccs1	i	6.6*	i	i	i	i	0.0073	0.0089*	0.032	0.015*	0.022	0.017*
COc1cccc(Nc2ncnc3onc(-c4ccccc4OC)c23)c1	i	/	i	i	i	i	/	/	/	/	/	/
Cc1ccccc1C(=O)NC(=S)NCCC1=CCCCC1	i	4.4*	i	i	i	i	0.011	0.016*	0.034	0.026*	0.027*	?
Cc1cc(=O)[nH]c(SCC(=O)Nc2nc3ccccc3s2)n1	i	-1.1	i	i	i	i	/	/	/	/	/	/
CCCOc1ccc(Cn2c(=O)oc3ccc(C)cc32)cc1	i	/	i	i	i	i	/	/	/	/	/	/
CCOC(=O)c1c(C)[nH]c(C(=O)COC(=O)C2(C)CC2(Cl)Cl)c1C (configuration not stated)	i	/	i	i	i	i	0.0072	0.0042	0.028	0.0073	0.017	0.01
CC(C)NC(=O)CN1C(=O)CSc2ccc(S(=O)(=O)N3CCCC3)cc21	i	/	i	i	i	i	/	/	/	/	/	/
COc1ccc(CN(Cc2ccccn2)C(=O)CN2C(=O)COc3ccccc32)cc1	i	-2.8*	i	i	i	i	0.0069	0.0045	0.024*	0.0075	0.017*	0.01
S=c1[nH]c2cc3ccccc3cc2[nH]1	i	3.3*!	i	i	i	i	0.017	0.0076*	?	0.0091*	0.016	?
O=C(NC(=S)Nc1ccc(Oc2ccccc2)cc1)c1ccc(Cl)cc1	i	31*	i	i	i	i	0.0066	0.022*	?	0.016*	0.028*	0.014*
CCOC(=O)C(NC(C)=O)C(=O)Nc1ccc(C(C)(C)C)cc1 (configuration not stated)	i	0.3	i	i	i	i	/	/	/	/	/	/
NC(=O)COC(=O)[C@H](Cc1c[nH]c2ccccc12)NC(=O)c1ccc(F)cc1	i	/	i	i	i	i	/	/	/	/	/	/
Cc1nc2ccccc2c(=O)n1/N=C/c1ccccc1O	i	-0.56	i	i	i	i	/	/	/	/	/	/
Cc1ccc(CC(=O)N2CC(C)OC(C)C2)cc1 (configuration not stated)	i	0.58	i	i	i	i	/	/	/	/	/	/
S=C1NC2(CCCCCC2)N=C1c1ccccc1	i	4.6*	i	i	i	i	0.01	0.016*	0.038	?	?	0.013
N#Cc1c(NC(=O)/C=C/C(=O)O)sc2c1CCN(Cc1ccccc1)C2	i	/	i	i	i	i	/	/	/	/	/	/
CC1c2cc3c(cc2CCN1C(=O)c1cccc(Cl)c1)OCCCO3 (configuration not stated)	i	/	i	i	i	i	/	/	/	/	/	/
O=C(NCCCN1CCOCC1)/C(=C/c1ccco1)NC(=O)c1ccccc1	i	/	i	i	i	i	/	/	/	/	/	/
CC(C)CCNC(=O)COC(=O)/C=C/c1ccc2ccccc2n1	i	-3.9*	i	i	i	i	0.017	0.0053	0.024*	0.0076	0.014*	0.0098
COc1cccc(CNc2cc(CSc3ccc(Cl)cc3)nc(C)n2)c1	i	/	i	i	i	i	0.0074	0.0032*	0.03	?	0.018	0.0094
Cc1ccc(S(=O)(=O)N(C(=N)N)c2nc(N(C)C)nc(N(C)C)n2)cc1	i	/	i	i	i	i	/	/	/	/	/	/
CCOC(=O)/C(C#N)=C/c1c[nH]c2ccccc12	i	-0.23	i	i	i	i	/	/	/	/	/	/
COc1cccc(/C=c2\s/c(=C/C(=O)c3ccc(C)cc3)[nH]c2=O)c1OC	i	4.7*	i	i	i	i	0.0055	?	0.035	0.011*	0.026*	?
